In assay [1] the target is T1, Protein cereblon/Protein deacetylase HDAC6 (Homo sapiens, UniProt Q9UBN7+Q96SW2). Kind of assay: Protac activity at CRBN/HDAC6 in human MM1S cells assessed as HDAC6 degradation at 10 to 100 nM measured after 6 hrs by Western blot analysis. It counts as cell-based.
Target sequence in this assay (Q96SW2 whole entry, looked up): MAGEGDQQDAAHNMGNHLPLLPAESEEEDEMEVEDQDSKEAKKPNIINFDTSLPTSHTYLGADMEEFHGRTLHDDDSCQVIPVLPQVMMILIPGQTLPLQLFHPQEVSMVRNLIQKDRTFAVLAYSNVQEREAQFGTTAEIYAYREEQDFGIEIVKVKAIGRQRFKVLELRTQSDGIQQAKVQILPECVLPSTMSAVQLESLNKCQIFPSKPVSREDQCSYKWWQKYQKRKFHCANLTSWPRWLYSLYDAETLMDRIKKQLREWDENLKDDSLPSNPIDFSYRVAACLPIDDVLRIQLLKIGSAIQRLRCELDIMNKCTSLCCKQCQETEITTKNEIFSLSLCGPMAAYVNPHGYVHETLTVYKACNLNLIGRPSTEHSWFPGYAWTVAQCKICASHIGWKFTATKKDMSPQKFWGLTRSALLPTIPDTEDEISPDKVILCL
Target sequence in this assay (Q9UBN7 whole entry, looked up): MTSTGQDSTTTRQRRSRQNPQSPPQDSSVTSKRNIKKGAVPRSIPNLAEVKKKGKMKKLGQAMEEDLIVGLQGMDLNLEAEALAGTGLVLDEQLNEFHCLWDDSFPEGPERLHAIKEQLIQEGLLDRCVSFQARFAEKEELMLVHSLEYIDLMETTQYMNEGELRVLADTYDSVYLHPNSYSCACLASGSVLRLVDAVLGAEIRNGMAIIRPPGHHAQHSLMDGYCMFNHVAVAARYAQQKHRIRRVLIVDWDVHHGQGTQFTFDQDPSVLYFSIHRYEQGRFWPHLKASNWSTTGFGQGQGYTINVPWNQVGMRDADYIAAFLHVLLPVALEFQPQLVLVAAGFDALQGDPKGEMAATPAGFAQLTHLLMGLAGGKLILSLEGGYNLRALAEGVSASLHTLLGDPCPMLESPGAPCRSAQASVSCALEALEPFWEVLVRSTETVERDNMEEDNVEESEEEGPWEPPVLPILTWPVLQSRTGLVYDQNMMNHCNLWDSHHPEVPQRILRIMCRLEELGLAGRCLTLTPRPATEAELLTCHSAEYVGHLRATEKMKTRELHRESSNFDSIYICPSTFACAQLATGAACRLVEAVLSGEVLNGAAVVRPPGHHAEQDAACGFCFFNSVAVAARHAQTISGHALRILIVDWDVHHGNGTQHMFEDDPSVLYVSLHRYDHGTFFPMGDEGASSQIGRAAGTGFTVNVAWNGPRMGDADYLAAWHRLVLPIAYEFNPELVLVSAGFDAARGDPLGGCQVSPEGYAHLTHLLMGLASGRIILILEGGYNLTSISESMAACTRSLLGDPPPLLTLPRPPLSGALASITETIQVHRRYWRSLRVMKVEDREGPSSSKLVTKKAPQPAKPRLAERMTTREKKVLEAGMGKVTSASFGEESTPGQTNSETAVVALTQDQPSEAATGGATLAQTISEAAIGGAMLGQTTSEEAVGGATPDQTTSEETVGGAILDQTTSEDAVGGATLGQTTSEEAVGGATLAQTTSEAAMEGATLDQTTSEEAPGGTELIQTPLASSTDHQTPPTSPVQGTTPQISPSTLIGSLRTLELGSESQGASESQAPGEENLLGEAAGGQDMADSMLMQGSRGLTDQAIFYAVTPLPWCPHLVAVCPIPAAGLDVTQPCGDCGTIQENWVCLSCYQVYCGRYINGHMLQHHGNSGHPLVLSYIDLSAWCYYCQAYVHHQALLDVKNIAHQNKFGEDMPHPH
The target of assay [2] is T1, Protein cereblon/Protein deacetylase HDAC6. Description: Protac activity at CRBN/HDAC6 in human MM1S cells assessed as HDAC6 degradation measured after 6 hrs by ELISA. It counts as cell-based. A digest of the protocol: (§1)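 In-cell ELISA: MM1S cells (5 × 10^4 per well) seeded overnight, treated 6 h (dosed as 5× medium; 0.1 nM–1 μM or 10/100 nM). Fixed in 8% formaldehyde/TBS, permeabilized with 0.1% Triton X, peroxidase quenched with 1% H2O2, blocked in 5% BSA. Anti-HDAC6 rabbit mAb (1:1000, 2 h) then HRP secondary; TMB read as OD450 − OD570. Background wells lacked primary antibody. Signal normalized to Janus Green and to DMSO wells, n = 3. DC50/Dmax from three-parameter fit.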
Background: ELISA stands for enzyme-linked immunosorbent assay.
Target sequence in this assay (Q9UBN7 whole entry): as the sequence (Q9UBN7 whole entry, looked up) above
Target sequence in this assay (Q96SW2 whole entry): as the sequence (Q96SW2 whole entry, looked up) above

For assay [3] the target is unchanged. Kind of assay: Protac activity at CRBN/HDAC6 in human MM1S cells assessed as HDAC6 degradation measured after 6 hrs by ELISA relative to control. It is filed as cell-based. The gist of the method:
as §1
Target sequence in this assay (Q96SW2 whole entry, looked up): as above
Target sequence in this assay (Q9UBN7 whole entry, looked up): as the sequence (Q9UBN7 whole entry, looked up) above

For assay [4] the target is unchanged. Description: Protac activity at CRBN/HDAC6 in human MM1S cells assessed as HDAC6 degradation at 100 nM measured after 6 hrs by Western blot analysis. It counts as cell-based.
Target sequence in this assay (Q96SW2 whole entry, looked up): as the sequence (Q96SW2 whole entry, looked up) above
Target sequence in this assay (Q9UBN7 whole entry, looked up): as the sequence (Q9UBN7 whole entry, looked up) above
The test system of assay [5] is MM1.S. Description: Antiproliferative activity against human MM1S cells assessed as reduction in cell viability at 1 uM measured after 72 hrs by resazurin dye based assay. It counts as functional. A general note: Resazurin is reduced to fluorescent resorufin, in cell work by metabolically active cells.
Assay [6] relates to MM1.S. Description: Antiproliferative activity against human MM1S cells assessed as reduction in cell viability measured after 72 hrs by resazurin dye based assay. It counts as functional. The gist of the method: (§2)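 MM1S cells seeded at 1 × 10^4 per well, left overnight, then given compound or DMSO vehicle (added as 5× dosing medium) for 72 h at 37 °C, 5% CO2. Resazurin added (10× solution, 1 mg/mL), then incubated overnight at 37 °C. OD read at 570 and 600 nm. Viability is relative to vehicle, n = 3. Curves fitted as [inhibitor] vs response (three parameters); test range 0.3 nM–3 μM.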

Assay [7] concerns MM1.S. Kind of assay: Antiproliferative activity against human MM1S cells assessed as reduction in cell viability measured after 72 hrs by resazurin dye based assay relative to control. It is filed as functional. The gist of the method: as §2
Assay [8] has as its target T1, Protein cereblon/Protein deacetylase HDAC6. Description: Protac activity at CRBN/HDAC6 in human HepG2 cells assessed as HDAC6 degradation up to 1 uM incubated for 6 hrs by Western blot analysis. It counts as cell-based.
Target sequence in this assay (Q96SW2 whole entry, looked up): as the sequence (Q96SW2 whole entry, looked up) above
Target sequence in this assay (Q9UBN7 whole entry, looked up): as the sequence (Q9UBN7 whole entry, looked up) above

The source made the active and inactive calls. No cut-off for these calls is given here.

Usually DC50 stands for the midpoint of the concentration-degradation curve. As to `CCCCN(Cc1ccc(C(=O)NO)cc1)C(=O)Nc1ccc(OCCn2cc(CCCNc3cccc4c3C(=O)N(C3CCC(=O)NC3=O)C4=O)nn2)cc1` (configuration not stated), the result in assay [1] was Active. In assay [2], the DC50 turned out to be 2.54 nM. Also, the %max in assay [3] was 86.3%.
With `CCCCN(Cc1ccc(C(=O)NO)cc1)C(=O)Nc1ccc(OCCn2cc(CNc3cccc4c3C(=O)N(C3CCC(=O)NC3=O)C4=O)nn2)cc1` (configuration not stated), the DC50 in assay [2] was found to be 3.41 nM. In addition, the %max in assay [3] stood at 88%.
With `CCCCN(Cc1ccc(C(=O)NO)cc1)C(=O)Nc1ccc(OCCCn2cc(CCCNc3ccc4c(c3)C(=O)N(C3CCC(=O)NC3=O)C4=O)nn2)cc1` (configuration not stated), in assay [1], the result was Active.
Regarding `CCCCN(Cc1ccc(C(=O)NO)cc1)C(=O)Nc1ccc(OCCCCCn2cc(CNc3cccc4c3C(=O)N(C3CCC(=O)N(C)C3=O)C4=O)nn2)cc1` (configuration not stated), the result (in assay [4]; in the assay with MM1.S [5]) was inactive.
Take `O=C(CCCCCCC(=O)N/N=C/c1ccc(OCCOCCOCCn2cc(CNc3cccc4c3C(=O)N(C3CCC(=O)NC3=O)C4=O)nn2)cc1)NO` (configuration not stated): the result (in assay [1]; in the assay on MM1.S [5]) was Active. Also, the DC50 in assay [2] came out at 9.12 nM. Also, the %max in assay [3] was 84.1%.
A word on the EC50: it is the concentration that produces a half-maximal response. Turning to `CCCCN(Cc1ccc(C(=O)OC)cc1)C(=O)Nc1ccc(OCCCCCn2cc(CNc3cccc4c3C(=O)N(C3CCC(=O)NC3=O)C4=O)nn2)cc1` (configuration not stated), the result in assay [4] was inactive. Moreover, the outcome in the assay on MM1.S [5] was Active. In addition, the EC50 in the assay with MM1.S [6] was determined as 17.7 nM. The Imax in the assay on MM1.S [7] came to 44%.
On to `CCCCN(Cc1ccc(C(=O)NO)cc1)C(=O)Nc1ccc(OCCCCCn2cc(CNc3ccc4c(c3)C(=O)N(C3CCC(=O)NC3=O)C4=O)nn2)cc1` (configuration not stated), for which the result in assay [1] was Active.
As for `CCCCN(Cc1ccc(C(=O)NO)cc1)C(=O)Nc1ccc(OCCCCn2cc(CNc3ccc4c(c3)C(=O)N(C3CCC(=O)NC3=O)C4=O)nn2)cc1` (configuration not stated), the outcome in assay [1] and in assay [8] was Active.
As for `CCCCN(Cc1ccc(C(=O)NO)cc1)C(=O)Nc1ccccc1`, in the assay with MM1.S [5], the result was inactive.
The same measure, in the same setting: the result for `Nc1cccc2c1C(=O)N(C1CCC(=O)NC1=O)C2=O` (configuration not stated) reads “Active”.
As for `CCCCN(Cc1ccc(C(=O)NO)cc1)C(=O)Nc1ccc(OCCCCn2cc(CCNc3cccc4c3C(=O)N(C3CCC(=O)NC3=O)C4=O)nn2)cc1` (configuration not stated), the outcome in assay [1] was Active.
